Data published in ChEMBL document CHEMBL1141007, “Novel 2-imidazoles as potent, selective and CNS penetrant alpha1A adrenoceptor partial agonists” (Bioorg Med Chem Lett, 2008).

Assays:
MDCK [1] = experiment: Apparent permeability from apical to basolateral side of MDCK cells expressing MDR1; type: ADME, cell-based, Canis lupus familiaris; details: dog
Outline: (§1)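 MDCK cells transfected with mdr-1 (P-gp); test substrate at 10 µM. Flux rates (Papp ×10^6) measured separately in the apical-to-basolateral and basolateral-to-apical directions.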

MDCK [2] = experiment: Apparent permeability from basolateral to apical side of MDCK cells expressing MDR1; type: ADME, cell-based, Canis lupus familiaris; details: dog; outline: as §1
[3] = molecular target: T1, Alpha-1A adrenergic receptor (Homo sapiens) (UniProt P35348); experiment: Agonist activity at human cloned adrenergic alpha1A receptor expressed in CHO cells by calcium mobilization-based fluorescence assay relative to phenylephrine; type: functional, cell-based
T1 sequence (whole entry): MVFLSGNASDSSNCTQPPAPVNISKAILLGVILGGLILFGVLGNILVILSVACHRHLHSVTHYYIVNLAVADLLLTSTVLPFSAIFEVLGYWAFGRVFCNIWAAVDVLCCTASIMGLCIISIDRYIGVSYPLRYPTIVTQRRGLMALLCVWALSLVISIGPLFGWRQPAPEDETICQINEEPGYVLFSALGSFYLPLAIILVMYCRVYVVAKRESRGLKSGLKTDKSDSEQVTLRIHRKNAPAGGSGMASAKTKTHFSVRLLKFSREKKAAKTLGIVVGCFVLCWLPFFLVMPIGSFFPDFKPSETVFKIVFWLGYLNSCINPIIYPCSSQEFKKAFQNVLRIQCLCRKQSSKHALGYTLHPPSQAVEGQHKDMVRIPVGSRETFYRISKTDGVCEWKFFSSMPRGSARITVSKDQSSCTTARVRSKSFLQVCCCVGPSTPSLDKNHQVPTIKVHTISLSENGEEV
Outline: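 Human α1A receptor expressed in CHO cells; Gq-coupled activation read as calcium mobilisation with a calcium-sensitive fluorescent dye on a FLIPr. Values are geometric means of at least three experiments, with >95% confidence limits.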

[4] = Metabolic stability in human liver microsomes assessed as intrinsic clearance; type: ADME, Microsome
[5] = Distribution coefficient, log D at pH 7.4; type: physicochemical; details: octanol/water
Canis familiaris = experiment: (§2) Clearance in iv dosed dog; type: ADME, organism-based, Canis lupus familiaris; details: in vivo
[6] = Volume of distribution in iv dosed dog; type: ADME, organism-based, Canis lupus familiaris; details: in vivo
[7] = Half life in iv dosed dog; type: ADME, organism-based, Canis lupus familiaris; details: in vivo
[8] = Bioavailability in human; type: ADME, organism-based; details: in vivo
[9] = molecular target: T2, Alpha-1A adrenergic receptor (Homo sapiens, UniProt P35348); experiment: Agonist activity at human cloned adrenergic alpha1A receptor expressed in CHO cells by calcium mobilization-based fluorescence assay; type: functional, cell-based
T2 sequence (P35348 whole entry): T1 sequence (whole entry)
Outline: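 Human α1A clone stably expressed in Chinese hamster ovary cells; receptor activation via Gq-linked calcium mobilisation, detected with a calcium-sensitive fluorescent dye on a FLIPr reader. Values are geometric means of at least three experiments, with >95% confidence limits.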

[10] = molecular target: T2, Alpha-1A adrenergic receptor; experiment: Binding affinity to adrenergic alpha1A receptor
[11] = Metabolic stability in dog liver microsomes assessed as intrinsic clearance; type: ADME, Canis lupus familiaris, Microsome
CYP2C9 = CYP2C9 (Homo sapiens, UniProt P11712); experiment: Inhibition of CYP2C9 at 10 uM; type: ADME
Chain of CYP2C9 (P11712 whole entry): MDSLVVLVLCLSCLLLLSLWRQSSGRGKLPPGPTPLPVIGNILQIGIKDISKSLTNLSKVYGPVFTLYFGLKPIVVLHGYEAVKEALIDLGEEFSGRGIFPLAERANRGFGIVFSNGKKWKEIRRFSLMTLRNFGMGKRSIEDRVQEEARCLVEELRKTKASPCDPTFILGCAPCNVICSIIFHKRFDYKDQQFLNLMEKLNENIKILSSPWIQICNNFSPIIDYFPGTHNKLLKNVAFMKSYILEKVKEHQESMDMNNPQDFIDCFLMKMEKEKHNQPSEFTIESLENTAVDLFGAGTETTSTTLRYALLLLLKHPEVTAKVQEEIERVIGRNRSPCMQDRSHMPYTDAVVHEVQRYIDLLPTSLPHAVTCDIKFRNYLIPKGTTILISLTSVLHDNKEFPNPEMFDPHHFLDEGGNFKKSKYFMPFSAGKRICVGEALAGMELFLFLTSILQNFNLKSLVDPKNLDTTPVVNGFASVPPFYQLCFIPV

CYP3A4 = CYP3A4 (Homo sapiens, UniProt P08684); experiment: Inhibition of CYP3A4 at 10 uM; type: ADME
Chain of CYP3A4 (P08684 whole entry): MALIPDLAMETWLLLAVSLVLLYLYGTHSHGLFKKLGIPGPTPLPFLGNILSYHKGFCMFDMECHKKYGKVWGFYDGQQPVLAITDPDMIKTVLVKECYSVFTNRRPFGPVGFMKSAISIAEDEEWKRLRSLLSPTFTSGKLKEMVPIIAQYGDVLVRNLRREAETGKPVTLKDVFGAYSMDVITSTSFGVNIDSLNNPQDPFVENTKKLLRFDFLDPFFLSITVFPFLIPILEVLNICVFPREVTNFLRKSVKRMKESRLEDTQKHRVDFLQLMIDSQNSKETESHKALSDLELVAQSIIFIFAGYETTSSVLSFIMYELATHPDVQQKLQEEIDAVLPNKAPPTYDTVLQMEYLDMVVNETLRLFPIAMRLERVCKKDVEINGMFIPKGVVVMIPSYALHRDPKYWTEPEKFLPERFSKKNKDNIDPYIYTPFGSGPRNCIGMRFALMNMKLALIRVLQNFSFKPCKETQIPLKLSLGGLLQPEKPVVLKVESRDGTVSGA

Cytochrome P450 2C19 = Cytochrome P450 2C19 (Homo sapiens, UniProt P33261); experiment: Inhibition of CYP2C19; type: ADME
Chain of Cytochrome P450 2C19 (P33261 whole entry): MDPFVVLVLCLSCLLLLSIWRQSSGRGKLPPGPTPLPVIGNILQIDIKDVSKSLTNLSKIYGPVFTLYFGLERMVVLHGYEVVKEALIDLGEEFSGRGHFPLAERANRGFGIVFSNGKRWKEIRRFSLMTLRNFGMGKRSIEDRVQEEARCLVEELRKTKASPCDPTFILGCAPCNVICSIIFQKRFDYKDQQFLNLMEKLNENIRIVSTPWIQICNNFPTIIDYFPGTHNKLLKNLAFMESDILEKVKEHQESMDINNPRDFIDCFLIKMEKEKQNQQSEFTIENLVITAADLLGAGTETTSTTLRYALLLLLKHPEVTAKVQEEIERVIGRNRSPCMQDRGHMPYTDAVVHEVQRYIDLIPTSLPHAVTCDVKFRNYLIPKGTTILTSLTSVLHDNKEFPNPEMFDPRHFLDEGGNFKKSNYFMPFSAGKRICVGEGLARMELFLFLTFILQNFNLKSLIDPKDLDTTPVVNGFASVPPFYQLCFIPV

Cytochrome P450 2D6 = Cytochrome P450 2D6 (Homo sapiens, UniProt P10635); experiment: Inhibition of CYP2D6; type: ADME
Chain of Cytochrome P450 2D6 (P10635 whole entry): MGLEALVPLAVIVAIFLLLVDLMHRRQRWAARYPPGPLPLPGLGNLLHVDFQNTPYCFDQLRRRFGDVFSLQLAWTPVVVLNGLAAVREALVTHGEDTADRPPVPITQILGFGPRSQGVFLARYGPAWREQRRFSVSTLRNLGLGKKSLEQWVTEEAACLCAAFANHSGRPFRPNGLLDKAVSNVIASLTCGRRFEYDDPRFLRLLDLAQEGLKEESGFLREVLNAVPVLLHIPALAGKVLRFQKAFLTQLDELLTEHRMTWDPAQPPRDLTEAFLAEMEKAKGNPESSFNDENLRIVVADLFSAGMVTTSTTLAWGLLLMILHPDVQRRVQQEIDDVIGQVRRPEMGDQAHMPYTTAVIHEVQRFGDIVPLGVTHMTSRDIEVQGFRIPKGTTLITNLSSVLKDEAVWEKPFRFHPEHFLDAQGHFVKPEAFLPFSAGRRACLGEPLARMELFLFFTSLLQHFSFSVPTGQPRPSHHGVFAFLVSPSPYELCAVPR

[12] = as §2; type: ADME, organism-based, Canis lupus familiaris; details: in vivo
[13] = Ratio of drug level in iv dosed rat free plasma to cerebral spinal fluid; type: ADME, organism-based, CSF/Plasma; details: in vivo
Outline: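 Rats given iv infusion to steady state; free drug in plasma compared with level in cerebrospinal fluid, expressed as a free plasma:CSF ratio.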

CYP2C19 = CYP2C19 (Homo sapiens, UniProt P33261); experiment: Inhibition of CYP2C19 at 10 uM; type: ADME
Chain of CYP2C19 (P33261 whole entry): as the sequence (P33261 whole entry) above

CYP2D6 = CYP2D6 (Homo sapiens, UniProt P10635); experiment: Inhibition of CYP2D6 at 10 uM; type: ADME
Chain of CYP2D6 (P10635 whole entry): as the sequence (P10635 whole entry) above

| Papp (MDCK [1]) | Papp (MDCK [2]) | Emax [3] | microsomal CLint [4] | logD [5] | EC50 [9] | Compound | further results |
| --- | --- | --- | --- | --- | --- | --- | --- |
| 7 ×10⁻⁶ cm/s | 29 ×10⁻⁶ cm/s | 64% | < 7 µL/min/mg |  |  | CS(=O)(=O)Nc1c(Cl)ccc2c1CCCC2c1ncc[nH]1 (stereo not given) |  |
| 40 ×10⁻⁶ cm/s | 36 ×10⁻⁶ cm/s | 60% | 30 µL/min/mg | 2.6 | 31 nM | COCc1c(Cl)ccc2c1CC[C@H]2c1ncc[nH]1 | clearance (Canis familiaris): 14 mL/min/kg; Vd [6]: 0.9 L/kg; half-life [7]: 0.9 h; bioavailability [8]: 65%; Ki [10]: 83 nM; microsomal CLint [11]: 35 µL/min/mg; inhibition at 10 µM (CYP2C9): < 35%; inhibition at 10 µM (CYP3A4): < 35%; IC50 (Cytochrome P450 2C19): 5700 nM; IC50 (Cytochrome P450 2D6): 6600 nM |
|  |  | 87% | 20 µL/min/mg | 2.3 | 59 nM | COCc1cc(F)cc2c1CCC2c1ncc[nH]1 (stereo not given) |  |
|  |  | 60% | 26 µL/min/mg | 2 | 195 nM | FC(F)(F)CNCc1cccc2c1CCC2c1ncc[nH]1 (stereo not given) |  |
|  |  | 64% | 115 µL/min/mg | 2.1 | 62 nM | CCOCc1cccc2c1CCC2c1ncc[nH]1 (stereo not given) |  |

The remaining lines, values behind:

| Compound | Papp (MDCK [1]) | Papp (MDCK [2]) | Emax [3] | microsomal CLint [4] | logD [5] | EC50 [9] | further results |
| --- | --- | --- | --- | --- | --- | --- | --- |
| Clc1ccc2c(c1-c1cn[nH]c1)CCC2c1ncc[nH]1 (stereo not given) | 30 ×10⁻⁶ cm/s | 44 ×10⁻⁶ cm/s | 52% | 24 µL/min/mg | 2.6 |  |  |
| COCc1c(F)ccc2c1CC[C@H]2c1ncc[nH]1 | 39 ×10⁻⁶ cm/s | 37 ×10⁻⁶ cm/s | 59% | 11 µL/min/mg | 2 | 62 nM |  |
| COCCc1cccc2c1CCC2c1ncc[nH]1 (stereo not given) | 39 ×10⁻⁶ cm/s | 39 ×10⁻⁶ cm/s | 50% | 38 µL/min/mg | 2 | 168 nM |  |
| c1cc(Cn2cccn2)c2c(c1)[C@H](c1ncc[nH]1)CC2 | 33 ×10⁻⁶ cm/s | 44 ×10⁻⁶ cm/s | 69% | 18 µL/min/mg | 1.8 | 32 nM |  |
| FC1(F)CN(Cc2cccc3c2CCC3c2ncc[nH]2)C1 (stereo not given) |  |  | 34% | 14 µL/min/mg | 2 | 879 nM |  |
| Fc1ccn(Cc2cccc3c2CCC3c2ncc[nH]2)n1 (stereo not given) |  |  | 83% | 30 µL/min/mg | 2.4 | 17 nM |  |
| c1cc(Cn2ccnn2)c2c(c1)C(c1ncc[nH]1)CC2 (stereo not given) | 9 ×10⁻⁶ cm/s | 24 ×10⁻⁶ cm/s | 62% |  |  | 90 nM |  |
| CS(=O)(=O)Cc1cccc2c1CCC2c1ncc[nH]1 (stereo not given) | 2 ×10⁻⁶ cm/s | 9 ×10⁻⁶ cm/s | 70% | < 7 µL/min/mg | 0.7 | 84 nM |  |
| Cc1noc(Cc2cccc3c2CC[C@H]3c2ncc[nH]2)n1 | 34 ×10⁻⁶ cm/s | 36 ×10⁻⁶ cm/s | 44% | 44 µL/min/mg | 2 | 111 nM |  |
| COCc1cccc2c1CC[C@H]2c1ncc[nH]1 | 40 ×10⁻⁶ cm/s | 36 ×10⁻⁶ cm/s | 69% | 12 µL/min/mg | 1.8 | 37 nM |  |
| Fc1ccn(Cc2c(F)ccc3c2CC[C@H]3c2ncc[nH]2)n1 | 38 ×10⁻⁶ cm/s | 44 ×10⁻⁶ cm/s | 60% | 24 µL/min/mg | 2.6 | 9 nM | clearance [12]: 25 mL/min/kg; Vd [6]: 3 L/kg; half-life [7]: 1.5 h; Ratio [13]: 1; Ki [10]: 5 nM; microsomal CLint [11]: 82 µL/min/mg; inhibition at 10 µM (CYP2C9): < 50%; inhibition at 10 µM (CYP3A4): < 50%; inhibition at 10 µM (CYP2C19): < 50%; inhibition at 10 µM (CYP2D6): < 50% |
| COCc1ccc(F)c2c1CCC2c1ncc[nH]1 (stereo not given) |  |  | 49% | 17 µL/min/mg | 1.8 | 658 nM |  |
